Reference: publication PMC2938439 (The Journal of Membrane Biology, 2010)
Peptide text beside a SMILES is read from it.

B1: Annexin B12 (protein, UniProt P26256 1-316, looked up)
Annexin-B12: MVVQGTVKPHASFNSREDAETLRKAMKGIGTDEKSITHILATRSNAQRQQIKTDYTTLFGKHLEDELKSELSGNYEAAALALLRKPDEFLAEQLHAAMKGLGTDENALIDILCTQSNAQIHAIKAAFKLLYKEDLEKEIISETSGNFQRLLVSMLQGGRKEDEPVNAAHAAEDAAAIYQAGEGQIGTDESRFNAVLATRSYPQLHQIFHEYSKISNKTILQAIENEFSGDIKNGLLAIVKSVENRFAYFAERLHHAMKGLGTSDKTLIRILVSRSEIDLANIKETFQAMYGKSLYEFIADDCSGDYKDLLLQITGH

Columns and labels:
[1] = monomolecular, ref Scholtz et al. [1991]; cited from earlier work
[2] = CD spectroscopy, two-cuvette experiment; format: physicochemical; conditions: error est. 10%
In short: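 Two-cuvette setup: test peptide solution in cell 1 and POPC LUV suspensions in cell 2, in the light path together. LUVs were extruded through 0.1-μm filters in 10 mM potassium phosphate pH 7.0. Peptide concentration was set by UV absorbance (tyrosine ε274nm 1,440 M−1 cm−1). 10–30 scans, 190–260 nm, 1-mm path, ~25°C. Ellipticity was expressed per residue.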

[3] = CD spectroscopy, peptide and LUVs in the same cuvette; format: physicochemical; conditions: for Θ222, same cell: pH 7.0, ~25°C, error est. 10%
In short: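 Lipid dried from chloroform under nitrogen, then under vacuum overnight. It was hydrated in 10 mM potassium phosphate pH 7.0, vortexed, and extruded 10× under nitrogen through two stacked 0.1-μm polycarbonate filters to give LUVs. Peptide and vesicles shared one cuvette, 1-mm path. 10–30 scans, 190–260 nm, ~25°C. A vesicle-only spectrum was subtracted. Ellipticity was converted to per-residue values.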

[4] = CD of Annexin B12 in solution and bound to LUVs; format: physicochemical; conditions: bound to LUVs in the presence of Ca^2+

| Molecule | α-helical content in buffer [1] | Θ222, two cells ([2]; +3 mM POPC LUVs in separate cuvette, peptide in buffer (40 μM)) | Θ222, two cells ([2]; +5 mM POPC LUVs in separate cuvette, peptide in buffer (40 μM)) | Θ222, two cells ([2]; +7 mM POPC LUVs in separate cuvette, peptide in buffer (40 μM)) | Θ222, two cells ([2]; no lipid, peptide in buffer (40 μM) in cell 1, ~25°C) | molar ellipticity of the peptide ([3]; 25°C, buffer with LUVs up to 7 mM, 40 μM peptide) | Θ222, same cell ([3]; +0.25 mM POPC LUVs in same cuvette, 40 μM peptide) | Θ222, same cell ([3]; +3 mM POPC LUVs in same cuvette, 40 μM peptide) | Θ222, same cell ([3]; +5 mM POPC LUVs in same cuvette, 40 μM peptide) | Θ222, same cell ([3]; +7 mM POPC LUVs in same cuvette, 40 μM peptide) | binding to POPC vesicles ([3]; same-cuvette versus two-cuvette CD spectra, LUVs up to 7 mM) | CD spectrum, aqueous versus LUV-associated [4] |
| --- | --- | --- | --- | --- | --- | --- | --- | --- | --- | --- | --- | --- |
| CC(=O)N[C@@H](Cc1ccc(O)cc1)C(=O)N[C@@H](C)C(=O)N[C@@H](CCC(=O)O)C(=O)N[C@@H](C)C(=O)N[C@@H](C)C(=O)N[C@@H](CCCCN)C(=O)N[C@@H](C)C(=O)N[C@@H](C)C(=O)N[C@@H](CCC(=O)O)C(=O)N[C@@H](C)C(=O)N[C@@H](C)C(=O)N[C@@H](CCCCN)C(=O)N[C@@H](C)C(=O)N[C@@H](C)C(=O)N[C@@H](CCC(=O)O)C(=O)N[C@@H](C)C(=O)N[C@@H](C)C(=O)N[C@@H](CCCCN)C(=O)N[C@@H](C)C(=O)N[C@@H](C)C(=O)N[C@@H](CCC(=O)O)C(=O)N[C@@H](C)C(=O)N[C@@H](C)C(=O)N[C@@H](CCCCN)C(=O)N[C@@H](C)C(=O)N[C@@H](Cc1ccccc1)C(N)=O [Ac-Y(AEAAKA)4F-NH2] (Ac-YAEAAKAAEAAKAAEAAKAAEAAKAF-NH2) | ~ 60% | −20,100 deg cm^2 dmol^−1 | −20,100 deg cm^2 dmol^−1 | −19,900 deg cm^2 dmol^−1 | −20,300 deg cm^2 dmol^−1 | −20(±0.5) × 10^3 deg cm^2 dmol^−1 | −20,100 deg cm^2 dmol^−1 | −19,800 deg cm^2 dmol^−1 | −19,700 deg cm^2 dmol^−1 | −19,700 deg cm^2 dmol^−1 | does not bind to POPC vesicles |  |
| B1 |  |  |  |  |  |  |  |  |  |  |  | essentially the same CD spectrum |
